Calls of active or inactive are those of the source.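 Rule for the calls, unless noted: active = inhibition of the reporter signal at or above 50%; inactive = inhibition below 50%.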
How the values were obtained:
[1] = inhibitors of TNFa-induced NFkB p65 translocation, primary screen, imaging, HUVEC, MLSMR starter and 10KST1 sets (AID 438;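 active = inhibition above 20% together with a positive visual image hit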;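 note: compound added about 3h40 before a 20 min TNFalpha stimulation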;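 for inhibition: signal is the nuclear over cytoplasmic p65 intensity ratio per well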); settings: HUVEC TNFa-induced p65 nuclear translocation; cell count: measured here: nuclei count (cytotoxicity indicator), at 2.08 µM; inhibition: at 2 µM, stronger effect = higher value, 0% TNFa-plus-vehicle, 100% no-TNFa wells
[2] = inhibitors of mutant huntingtin aggregation, primary screen, imaging, exon1htt(103Q)mCFP cells, high-content imaging (AID 483;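 active = visual image review flags a hit and inhibition of aggregation exceeds 20%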;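 note: compound exposure lasted 3 days before fixation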;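 for nuclei count: percent of the per-plate median nuclei count of sample wells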); settings: exon1htt(103Q)mCFP cell line, aggregate imaging, at 2 µM; inhibition of aggregation: stronger effect = higher value; nuclei count: measured here: cell count, toxicity
[3] = inhibitors of E-selectin induction by TNFa, primary screen, imaging, HUVEC, immunofluorescence, MLSMR starter and 10KST1 sets (AID 487;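 active = visually confirmed hit in the image check and inhibition above 20%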;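 for inhibition: signal is fraction of cell area covered by stained E-selectin grains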;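 for nuclei count: 100% = median nuclei count of all wells on the same plate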); settings: HUVEC TNFalpha-induced E-selectin immunofluorescence imaging, at 2 µM; inhibition: stronger effect = higher value; nuclei count: measured here: cell number, toxicity
[4] = biological target: Voltage-gated potassium channel subunit beta-2 (Rattus norvegicus) (UniProt P62483); test: KvBeta enzyme negative modulators, primary screen, biochemical, NADPH fluorescence (AID 622;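 active = fluorescence slope higher than the sample average by over 3 SD, cut at about -0.22 in these data, passing the limit was not always enough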;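 note: slope of raw intensity against log time taken from 70 to 1610 s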); settings: recombinant KvBeta, 4-cyanobenzaldehyde reduction, at 10 µM, stronger effect = higher value
[5] = biological target: Voltage-gated potassium channel subunit beta-2 (Rattus norvegicus) (UniProt P62483); test: KvBeta positive modulators, primary screen, biochemical, NADPH fluorescence (AID 623;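 active = NADPH fluorescence slope more negative than the mean of all samples by about 3 SD, 99.7% confidence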;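 note: fluorescence intensity change per second fitted from 20 to 320 s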); settings: Recombinant KvBeta, NADPH fluorescence decrease slope, 10 min; at 10 µM; stronger effect = lower value
[6] = biological target: Alpha-2C adrenergic receptor (Homo sapiens) (UniProt P18825); test: modulators of alpha2C/GIRK thallium flux, primary screen, cell-based, HEK293 alpha2C/GIRK1/2 (AID 624;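 active = fluorescence slope after compound addition differing from the mean of all screened samples at 99.7% confidence, in either direction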;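 note: slope of fluorescence ratio to pre-addition baseline per second over 15 to 24 s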); settings: thallium flux BTC fluorescence, at 10 µM, actives lie on both sides
[7] = inhibitors of larval lipid processing in zebrafish, primary screen, whole organism, PED6 fluorescence, gall bladder and intestine (AID 686;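 active = a full or partial loss of lipid-probe fluorescence in the fish gall bladder, intestine or both, judged by eye; inactive = no fluorescence loss, or compound toxic to the fish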;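 note: larvae 5 to 7 days old with five fish per well; signal comes from phospholipase A2 cleavage of quenched PED6 carried via bile; overnight exposure to compound and PED6 before scoring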); settings: Zebrafish larvae PED6 lipid processing, fluorescence scoring; screened at 20 µM (by protocol)
How it was run: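 system = live zebrafish larvae aged 5-7 days, whole organism | probe or stimulus = ingested quenched lipid PED6 at 100 nM | doses = 20 µM single dose | timing = overnight exposure | detection = fluorescence microscopy with visual scoring of gall bladder and intestine | read-out = visual per-well fluorescence inhibition score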

[8] = inhibitors of Sendai virus-induced IRF3 signaling, primary screen, TLR/RLR signaling modifier project, cell-based, Sendai virus stimulus, luciferase, 10K MLSCN set (AID 602276;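 active = inhibition at or above 50% at 10 µM; inactive = inhibition below 50%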;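 note: firefly luciferase from ISG56 promoter only with Renilla not read in this screen; 0% = Sendai virus plus DMSO and 100% = medium plus DMSO without virus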); settings: HEK293 RL24 IRF3 luciferase reporter, at 10 µM, stronger effect = higher value
[9] = inhibitors of poly I:C-induced TLR3 signaling, primary screen, cell-based, poly I:C stimulus, luciferase, 10K MLSCN set (AID 602277); settings: HEK293-TLR3 RL24 IRF3 luciferase reporter, at 10 µM, stronger effect = higher value

Sequence of Alpha-2C adrenergic receptor (Homo sapiens) (P18825 whole entry, looked up): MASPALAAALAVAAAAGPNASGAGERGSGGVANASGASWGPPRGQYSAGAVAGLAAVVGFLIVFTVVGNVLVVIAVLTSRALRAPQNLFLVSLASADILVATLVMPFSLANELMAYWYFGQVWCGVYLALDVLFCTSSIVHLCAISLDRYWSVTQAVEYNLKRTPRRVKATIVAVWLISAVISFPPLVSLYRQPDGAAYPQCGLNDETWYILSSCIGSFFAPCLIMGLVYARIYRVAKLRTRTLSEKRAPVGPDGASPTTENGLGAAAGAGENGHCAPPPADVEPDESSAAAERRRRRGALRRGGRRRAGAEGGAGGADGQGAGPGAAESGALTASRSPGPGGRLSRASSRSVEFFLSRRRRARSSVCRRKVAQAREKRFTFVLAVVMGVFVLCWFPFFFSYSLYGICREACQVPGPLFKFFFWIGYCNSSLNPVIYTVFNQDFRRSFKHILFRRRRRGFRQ
Sequence of Voltage-gated potassium channel subunit beta-2 (Rattus norvegicus) (P62483 whole entry, looked up): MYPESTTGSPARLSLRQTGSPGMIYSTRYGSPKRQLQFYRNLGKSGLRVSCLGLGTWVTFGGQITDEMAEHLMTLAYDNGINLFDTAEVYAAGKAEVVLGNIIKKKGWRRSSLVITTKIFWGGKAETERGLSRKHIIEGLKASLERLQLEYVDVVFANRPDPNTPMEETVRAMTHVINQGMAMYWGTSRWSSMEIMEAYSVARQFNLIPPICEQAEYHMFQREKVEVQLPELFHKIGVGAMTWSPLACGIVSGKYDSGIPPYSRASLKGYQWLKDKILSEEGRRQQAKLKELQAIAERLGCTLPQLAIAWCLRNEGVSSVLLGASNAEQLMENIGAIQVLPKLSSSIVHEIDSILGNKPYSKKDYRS

Structure (SMILES) | cell count [1] | inhibition [1] | inhibition of aggregation [2] | nuclei count [2] [%] | inhibition [3] | nuclei count [3] [%] | fluorescence slope [4] | NADPH fluorescence slope [5] | slope [6] | outcome [7] | inhibition [8] | inhibition [9]
Cc1ccc(S(=O)(=O)N2CCCN(S(=O)(=O)C3CCS(=O)(=O)C3)CC2)cc1 (stereo not drawn) | 455 | 2.4% (inactive) | -22.7% (inactive) | 111 | -102% (inactive) | 129 | -0.366 (inactive) | -4.2e-05 (inactive) | 0.00596 (inactive) | inactive | 12.7% (inactive) | 14% (inactive)
CCCn1c(SCC(=O)NC(=O)NCc2ccco2)n[nH]c1=O | 424 | 3.7% (inactive) | -7.6% (inactive) | 73.3 | -178% (inactive) | 117 | -0.39 (inactive) | -3.4e-05 (inactive) | 0.00519 (inactive) | inactive | 2.79% (inactive) | 15.3% (inactive)
CC(C)(C)NC(=O)CN(Cc1cccs1)C(=O)c1csnn1 | 570 | 12.9% (inactive) | 34.6% (active) | 85 | 20.6% (inactive) | 89.9 | -0.431 (inactive) | -4.2e-05 (inactive) | 0.00455 (inactive) | inactive | 11.9% (inactive) | 16.1% (inactive)
CCn1c(CCC(=O)Nc2nc3c(s2)CCCC3)nc2cc(S(=O)(=O)N(C)C)ccc21 | 288 | 1.4% (inactive) | -9% (inactive) | 103 | -54.4% (inactive) | 123 | -0.398 (inactive) | -3e-05 (inactive) | 0.00627 (inactive) |  | 14.6% (inactive) | 18.8% (inactive)
Cc1c(C)n(C(=O)CN2CCN(c3ccccn3)CC2)c2ccccc12 | 428 | 2.3% (inactive) | 2.9% (inactive) | 95.7 | 3.5% (inactive) | 131 | -0.376 (inactive) | -3.7e-05 (inactive) | 0.00497 (inactive) | inactive | 8.12% (inactive) | 11.3% (inactive)
O=C(Nc1ccccc1)N(CCCN1CCOCC1)Cc1cc2cc3c(cc2[nH]c1=O)OCCO3 | 390 | 8% (inactive) | 20.1% (inactive) | 70.5 | -24.2% (inactive) | 98.3 | -0.412 (inactive) | -4.1e-05 (inactive) | 0.00525 (inactive) | inactive | -3.35% (inactive) | 8.69% (inactive)
O=C(C1CCCO1)N1CCN(S(=O)(=O)c2ccccc2)CC1 (stereo not drawn) | 328 | 4% (inactive) | 3.2% (inactive) | 86.5 | -28.4% (inactive) | 102 | -0.439 (inactive) | -8.1e-05 (inactive) | 0.00532 (inactive) | inactive | 12.6% (inactive) | 12.9% (inactive)
O=C1c2ccccc2NC(c2cccc(F)c2)N1Cc1ccco1 (stereo not drawn) | 586 | -32.4% (inactive) | 10.2% (inactive) | 106 | -0.5% (inactive) | 107 | -0.308 (inactive) | -2.7e-05 (inactive) | 0.00344 (inactive) | inactive | 16.4% (inactive) | 17.8% (inactive)
O=C(NCCCN1CCN(Cc2ccccc2)CC1)C1CCN(c2nnc(-n3cccc3)s2)CC1 | 336 | -11.8% (inactive) | -22.5% (inactive) | 103 | -119% (inactive) | 126 | -0.393 (inactive) | -5e-05 (inactive) | 0.00457 (inactive) | inactive | -19.7% (inactive) | -72% (inactive)
COC(=O)c1ccc(CSc2nc3ccccc3s2)o1 | 483 | -6.3% (inactive) | -4% (inactive) | 126 | -0.4% (inactive) | 104 | -0.47 (inactive) | -1.1e-05 (inactive) | 0.00436 (inactive) | inactive | -35.6% (inactive) | -50.2% (inactive)
Cc1cc(NC(=O)CSc2nc(C3CC3)nc3sc4c(c23)CCC(C)C4)no1 (stereo not drawn) | 321 | -1.3% (inactive) | 0.7% (inactive) | 75.3 | -43% (inactive) | 113 | -0.394 (inactive) | -5.2e-05 (inactive) | 0.00786 (inactive) | inactive | -13.4% (inactive) | -24.3% (inactive)
COc1ccc(C)cc1NC(=O)c1nc2nc(C)cc(C)n2n1 | 471 | 3.8% (inactive) | 5.2% (inactive) | 98.1 | -23.4% (inactive) | 124 | -0.297 (inactive) | 1.4e-06 (inactive) | 0.00674 (inactive) |  | 18.5% (inactive) | 9.03% (inactive)
CCOC(=O)c1c(-c2ccc(C)o2)csc1NC(=O)CN1CCN(CC)CC1 | 393 | -0.4% (inactive) | 8.3% (inactive) | 95.5 | -12.2% (inactive) | 106 | -0.409 (inactive) | -3.8e-05 (inactive) | 0.0051 (inactive) | inactive | 11.4% (inactive) | 22% (inactive)
Cc1nnc(NC(=O)c2ccccc2F)s1 | 421 | 6% (inactive) | 14.2% (inactive) | 103 | 6.9% (inactive) | 125 | -0.614 (inactive) | 5.1e-06 (inactive) | 0.00652 (inactive) |  | -6.19% (inactive) | -17.6% (inactive)
O=C1OCCC1Sc1ncnc2sc3c(c12)CCC3 (stereo not drawn) | 755 | -6.2% (inactive) | 4.8% (inactive) | 84.1 | -9.4% (inactive) | 111 | -0.412 (inactive) | 4.3e-06 (inactive) | 0.00667 (inactive) |  | 9.45% (inactive) | 17% (inactive)
C=CCC1(O)C(=O)Nc2ccccc21 (stereo not drawn) | 585 | -13.3% (inactive) | -5.5% (inactive) | 106 | -66.6% (inactive) | 115 | -0.339 (inactive) | -5.2e-05 (inactive) | 0.00522 (inactive) | inactive | 16.6% (inactive) | 18.3% (inactive)
CCCNC(=O)N1CCN(S(=O)(=O)c2ccc(C)c(C)c2)CC1 | 412 | -0.4% (inactive) | -16.1% (inactive) | 105 | -28.8% (inactive) | 103 | -0.486 (inactive) | -5.4e-05 (inactive) | 0.00557 (inactive) | inactive | -6.27% (inactive) | -8.98% (inactive)
CC1CCCN(S(=O)(=O)c2ccc(C(=O)Nc3nnc(-c4ccccc4Cl)o3)cc2)C1 (stereo not drawn) | 687 | -2.8% (inactive) | 10.5% (inactive) | 111 | -16.5% (inactive) | 110 | -0.468 (inactive) | -2.3e-05 (inactive) | 0.0065 (inactive) |  | 22.7% (inactive) | 25.9% (inactive)
COCCn1c(C)cc(C(=O)COC(=O)c2ccc(N3CCCC3=O)cc2)c1C | 527 | -16.9% (inactive) | 12.8% (inactive) | 97.9 | 26.9% (inactive) | 103 | -0.329 (inactive) | -7.1e-05 (inactive) | 0.00515 (inactive) | inactive | 14.7% (inactive) | 26.1% (inactive)
O=C(C1=C(O)C(=O)N(Cc2ccccc2)C1c1ccncc1)c1ccco1 (stereo not drawn) | 382 | 8.3% (inactive) | -3.4% (inactive) | 116 | -216% (inactive) | 143 | -0.192 (inactive) | 2.5e-06 (inactive) | 0.0062 (inactive) |  | -5.31% (inactive) | 2.12% (inactive)
O=C(Nc1cc(C(=O)N2CCCC2)ccc1N1CCCC1)c1ccccc1F | 612 | 2% (inactive) | -12.8% (inactive) | 107 | -93% (inactive) | 95.8 | -0.343 (inactive) | -7.2e-05 (inactive) | 0.00481 (inactive) | inactive | -1.26% (inactive) | -54% (inactive)
CCC1(C)Cc2c(sc3nc(SCC(=O)O)[nH]c(=O)c23)CO1 (stereo not drawn) | 549 | -14.6% (inactive) | -5% (inactive) | 114 | -41% (inactive) | 104 | -0.391 (inactive) | -1.8e-05 (inactive) | 0.00549 (inactive) | inactive | 1.92% (inactive) | 7.26% (inactive)
O=C(CN1CCN(c2ccc(F)cc2)CC1)OCc1ccccc1 | 662 | 11.1% (inactive) | -6.3% (inactive) | 102 | 5.8% (inactive) | 118 | -0.356 (inactive) | -6.7e-05 (inactive) | 0.00472 (inactive) | inactive | 6.81% (inactive) | 6.58% (inactive)
COCCN(CCOC)C(=O)CCn1c(=O)oc2ccccc21 | 589 | 3.3% (inactive) | 2.1% (inactive) | 107 | 37.7% (inactive) | 100 | -0.462 (inactive) | -5.7e-05 (inactive) | 0.00623 (inactive) | inactive | 17.5% (inactive) | 8.78% (inactive)
Nc1cc(N)nc(SCc2ccccc2)n1 | 371 | 1.1% (inactive) | 6.6% (inactive) | 103 | -26.1% (inactive) | 108 | -0.499 (inactive) | 1.3e-05 (inactive) | 0.00402 (inactive) | inactive | -47.8% (inactive) | -101% (inactive)
COc1cc2cc(C(c3nnnn3C3CCCC3)N3CCCCCC3)c(=O)[nH]c2cc1OC (stereo not drawn) | 477 | -13.3% (inactive) | 22.5% (inactive) | 75 | 40.8% (inactive) | 73.4 | -0.351 (inactive) | -7.3e-05 (inactive) | 0.00516 (inactive) | inactive | 17% (inactive) | 20.8% (inactive)
Cc1nnc(NC(=O)C2CCCO2)s1 (stereo not drawn) | 345 | 5.2% (inactive) | -9.5% (inactive) | 97.4 | -105% (inactive) | 104 | -0.467 (inactive) | -4.2e-05 (inactive) | 0.00593 (inactive) | active; weak signal in gallbladder only | 6.24% (inactive) | 6.47% (inactive)
